{"source": "ChEMBL document CHEMBL1152997", "about": "“Prevalence of and molecular basis for tuberculosis drug resistance in the Republic of Georgia: validation of a QIAplex system for detection of drug resistance-related mutations” (2008)", "assay_type_in_all_cases": "functional", "key": {"[1]": {"test_system": "Mycobacterium tuberculosis", "assay": "Antimycobacterial activity against Mycobacterium tuberculosis clinical isolates from tuberculosis patient assessed as percent resistant isolates at 2 ug/ml by absolute-concentration method", "procedure,_shortened": "(§1)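 Consecutive clinical M. tuberculosis isolates (196), Tbilisi, Jan–Mar 2006, primary culture on Lowenstein-Jensen medium. Suspension adjusted to 1 McFarland in sterile saline. 0.2 ml was plated onto drug-containing solid medium: a 10-fold dilution series for the 2, 4 and 40 µg/ml media, and a 100-fold dilution for the 0.2 µg/ml medium. Incubation at 37°C, 5–10% CO2, 28 days.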"}, "[2]": {"test_system": "Mycobacterium tuberculosis", "assay": "Antimycobacterial activity against Mycobacterium tuberculosis clinical isolates from tuberculosis patient assessed as percent resistant isolates at 0.2 ug/ml by absolute-concentration method", "procedure,_shortened": "as §1"}, "[3]": {"test_system": "Mycobacterium tuberculosis", "assay": "Antimycobacterial activity against Mycobacterium tuberculosis clinical isolates from tuberculosis patient assessed as percent resistant isolates at 40 ug/ml by absolute-concentration method", "procedure,_shortened": "as §1"}, "[4]": {"test_system": "Mycobacterium tuberculosis", "assay": "Antimycobacterial activity against Mycobacterium tuberculosis clinical isolates from tuberculosis patient assessed as percent resistant isolates at 4 ug/ml by absolute-concentration method", "procedure,_shortened": "as §1"}}}
{"smiles": "CC[C@@H](CO)NCCN[C@@H](CC)CO", "note": "[ETHAMBUTOL]", "values": [{"measurement": "Activity", "setting": "[1]", "value": 2.6, "unit": "%"}]}
{"smiles": "NNC(=O)c1ccncc1", "note": "[ISONIAZID]", "values": [{"measurement": "Activity", "setting": "[2]", "value": 20.9, "unit": "%"}]}
{"smiles": "CO[C@H]1/C=C/O[C@@]2(C)Oc3c(C)c(O)c4c(O)c(c(/C=N/N5CCN(C)CC5)c(O)c4c3C2=O)NC(=O)/C(C)=C\\C=C\\[C@H](C)[C@H](O)[C@@H](C)[C@@H](O)[C@@H](C)[C@H](OC(C)=O)[C@@H]1C", "note": "[RIFAMPIN]", "values": [{"measurement": "Activity", "setting": "[3]", "value": 9.2, "unit": "%"}]}
{"smiles": "CN[C@@H]1[C@H](O[C@H]2[C@H](O[C@H]3[C@H](O)[C@@H](O)[C@H](N=C(N)N)[C@@H](O)[C@@H]3N=C(N)N)O[C@@H](C)[C@]2(O)C=O)O[C@@H](CO)[C@H](O)[C@H]1O", "note": "[STREPTOMYCIN]", "values": [{"measurement": "Activity", "setting": "[4]", "value": 25, "unit": "%"}]}
